Experimental data reported in publication PMC4277207 (ChemMedChem, 2014).
“Also recorded” adds a separate entry of the source. Like-named read-outs stand apart in the source and are kept apart here.

Key:
[1] = tested on: D1-like receptor (D1 and D5); assay: [3H]SCH 23390 binding assay, rat striatal membranes; details: ratio of Ki values, rat brain preparation
[2] = assay type: in vitro ADME
[3] = biological target: human D3 receptor (Homo sapiens, UniProt P35462); assay type: cell-based; details: hD3-transfected CHOp cells, mitogenesis; for IC50: read-out: Agonist activity: IC50, mean ± SEM of 3–6 determinations
[4] = tested on: D2-like receptor (D2, D3, and D4); assay: [3H]spiperone binding assay, rat striatal; details: ratio of Ki values, rat brain preparation
Summary of the method: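 The D2-like assay used [3H]spiperone at 0.2 nM on caudate-putamen membranes at 1.5 mg o.w.w./mL, in agonist-optimised Tris-HCl/KCl/MgCl2/CaCl2 buffer at pH 7.4. Nonspecific binding was set with 1 μM (+)-butaclamol, and KD was 0.4 nM. For two-site curves, the high-affinity Ki is reported. […] Values are means of 3–6 determinations.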

human D3 receptor, sequence (P35462 whole entry): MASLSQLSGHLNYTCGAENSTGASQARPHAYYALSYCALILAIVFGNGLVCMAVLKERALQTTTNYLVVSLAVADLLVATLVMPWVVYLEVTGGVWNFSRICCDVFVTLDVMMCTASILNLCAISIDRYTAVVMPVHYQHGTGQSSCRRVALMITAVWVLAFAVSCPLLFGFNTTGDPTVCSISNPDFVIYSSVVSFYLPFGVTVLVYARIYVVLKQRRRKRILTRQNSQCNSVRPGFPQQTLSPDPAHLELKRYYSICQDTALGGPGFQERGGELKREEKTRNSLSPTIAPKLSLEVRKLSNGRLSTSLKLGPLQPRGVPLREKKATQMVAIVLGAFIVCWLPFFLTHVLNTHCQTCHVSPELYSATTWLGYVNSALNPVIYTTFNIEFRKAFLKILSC

## CCCN(CC[C@]1(O)C[C@@H](NC(=O)c2cccc(-c3noc(C)n3)c2)C1)[C@H]1CCc2nc(N)sc2C1 (relative stereo) [Compound 23, N-(cis-3-(2-(((S)-2-amino-4,5,6,7-tetrahydrobenzo[d]thiazol-6-yl)(propyl)amino)-ethyl)-3-hydroxycyclobutyl)-3-(5-methyl-1,2,4-oxadiazol-3-yl)benzamide]
[1]
  Selectivity D1-like/D3: 28,300
[2]
  t1/2 in human liver microsomes: >1 h
[2]; 0 h
  Percentage remaining of compounds in human liver microsomes: 100%
[2]; 5 min
  Percentage remaining of compounds in human liver microsomes: 96.6%
[2]; 10 min
  Percentage remaining of compounds in human liver microsomes: 99.2%
[2]; 0.25 h
  Percentage remaining of compounds in human liver microsomes: 99.0%
[2]; 0.5 h
  Percentage remaining of compounds in human liver microsomes: 90.0%
[2]; 1 h
  Percentage remaining of compounds in human liver microsomes: 65.5%
[3]
  % of Stimulation compared to Quinpirole as the standard agonist: 100%
  functional activity at the human D3 receptor (agonist character): full D3 agonists; also recorded: full agonist
  IC50: 19 ± 1.5 nM
[4]
  Selectivity D2-like/D3: 29,800

## CCCN(CC[C@]1(O)C[C@@H](NC(=O)c2cccc(OC)c2)C1)[C@H]1CCc2nc(N)sc2C1 (relative stereo) [Compound 21, N-(cis-3-(2-(((S)-2-Amino-4,5,6,7-tetrahydrobenzo[d]thiazol-6-yl)(propyl)amino)-ethyl)-3-hydroxycyclobutyl)-3-methoxybenzamide]
[1]
  Selectivity D1-like/D3: 84,474
[2]
  t1/2 in human liver microsomes: >1 h
[2]; 0 h
  Percentage remaining of compounds in human liver microsomes: 100%
[2]; 5 min
  Percentage remaining of compounds in human liver microsomes: 99.7%
[2]; 10 min
  Percentage remaining of compounds in human liver microsomes: 98.5%
[2]; 0.25 h
  Percentage remaining of compounds in human liver microsomes: 92.5%
[2]; 0.5 h
  Percentage remaining of compounds in human liver microsomes: 83.0%
[2]; 1 h
  Percentage remaining of compounds in human liver microsomes: 74.1%
[3]
  % of Stimulation compared to Quinpirole as the standard agonist: 100%
  functional activity at the human D3 receptor (agonist character): full D3 agonists
  IC50: 18 ± 2.7 nM
[4]
  Selectivity D2-like/D3: 12,836

## CCCN(CCC1(O)CC(NC(=O)c2ccc(F)c(Cl)c2)C1)[C@H]1CCc2nc(N)sc2C1 (stereo in doubt) [Compound 18, N-(cis-3-(2-(((S)-2-amino-4,5,6,7-tetrahydrobenzo[d]thiazol-6-yl)(propyl)amino)-ethyl)-3-hydroxycyclobutyl)-3-chloro-4-fluorobenzamide]
[1]
  Selectivity D1-like/D3: 65,581
[3]
  % of Stimulation compared to Quinpirole as the standard agonist: 100%
  functional activity at the human D3 receptor (agonist character): full D3 agonists
  IC50: 2 ± 0.34 nM
[4]
  Selectivity D2-like/D3: 16,272

## CCCN(CCC1(O)CC(NC(=O)c2ccccc2F)C1)[C@H]1CCc2nc(N)sc2C1 (stereo in doubt) [Compound 15, N-(cis-3-(2-(((S)-2-amino-4,5,6,7-tetrahydrobenzo[d]thiazol-6-yl)(propyl)amino)-ethyl)-3-hydroxycyclobutyl)-2-fluorobenzamide]
[1]
  Selectivity D1-like/D3: 116,521
[3]
  % of Stimulation compared to Quinpirole as the standard agonist: 100%
  functional activity at the human D3 receptor (agonist character): full D3 agonists
  IC50: 2 ± 0.49 nM
[4]
  Selectivity D2-like/D3: 36,956
